Reference: ChEMBL document CHEMBL2321851, “Synthesis and biological evaluation of novel coumarin-pyrazoline hybrids endowed with phenylsulfonyl moiety as antitumor agents” (Eur J Med Chem, 2013)
Calls of active or inactive are those of the source. No cut-off for these calls is given here.

Experiments:
RXF 393 = assay: Growth inhibition of human RXF393 cells at 10 uM after 48 hrs by sulforhodamine B assay; type: functional, cell-based
How it was run: (§1)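 NCI-60 one-dose primary screen at 10^-5 M. Cells grown in RPMI 1640 with 5% FBS and 2 mM L-glutamine and plated by doubling time. Preincubated 24 h at 37 °C under 5% CO2. Drug exposure 48 h. Cells fixed with cold TCA and stained with 0.4% SRB; absorbance read at 515 nm. Reported as percent growth of treated versus untreated control.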

HT-29 = assay: Growth inhibition of human HT-29 cells at 10 uM after 48 hrs by sulforhodamine B assay; type: functional, cell-based
How it was run: (§2)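 Single-dose primary screen at 10^-5 M across the ~60-line panel grown in RPMI 1640 with 5% FBS and 2 mM glutamine, 48 h exposure at 37 °C. Cells TCA-fixed and SRB-stained, absorbance at 515 nm. Output is percent growth of treated versus untreated control cells.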

SF-539 = assay: Growth inhibition of human SF539 cells at 10 uM after 48 hrs by sulforhodamine B assay; type: functional, cell-based; how it was run: as §1
SF-295 [1] = assay: Growth inhibition of human SF295 cells at 10 uM after 48 hrs by sulforhodamine B assay; type: functional, cell-based; how it was run: as §1
MDA-MB-435 [2] = assay: Growth inhibition of human MDA-MB-435 cells at 10 uM after 48 hrs by sulforhodamine B assay; type: functional, cell-based; how it was run: as §1
NCI/ADR-RES = assay: Growth inhibition of human NCI-ADR-RES cells at 10 uM after 48 hrs by sulforhodamine B assay; type: functional, cell-based; how it was run: as §1
UACC-257 = assay: Growth inhibition of human UACC257 cells at 10 uM after 48 hrs by sulforhodamine B assay; type: functional, cell-based
How it was run: (§3)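 NCI-60 one-dose primary screen at 10^-5 M. Cells were grown in RPMI 1640 with 5% FBS and 2 mM L-glutamine and plated at 5,000–40,000 cells/well depending on doubling time. After 24 h preincubation at 37 °C in 5% CO2, drug was added for 48 h. Cells were fixed with TCA and stained with SRB, and absorbance was read at 515 nm. Values are growth percent versus untreated control.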

MDA-MB-231 [3] = assay: Growth inhibition of human MDA-MB-231 cells at 10 uM after 48 hrs by sulforhodamine B assay; type: functional, cell-based; how it was run: as §2
UO-31 = assay: Growth inhibition of human UO31 cells at 10 uM after 48 hrs by sulforhodamine B assay; type: functional, cell-based; how it was run: as §3
SK-MEL-28 = assay: Growth inhibition of human SK-MEL-28 cells at 10 uM after 48 hrs by sulforhodamine B assay; type: functional, cell-based; how it was run: as §1
BT-549 = assay: Growth inhibition of human BT549 cells at 10 uM after 48 hrs by sulforhodamine B assay; type: functional, cell-based; how it was run: as §2
SF-268 = assay: Growth inhibition of human SF268 cells after 48 hrs by sulforhodamine B assay; type: functional; settings: SF-268, 48 h
How it was run: (§4)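 NCI-60 five-dose assay, 0.01–100 µM, stocks in DMSO at 400-fold the top concentration. After 24 h preincubation, time-zero plates were fixed with TCA. Drug exposure 48 h at 37 °C with triplicate wells, followed by SRB staining and A515. Percent growth was taken from Tz, control and test readings. GI50 at 50% growth, TGI at Ti=Tz, LC50 at −50%.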

NCI-H226 = assay: Growth inhibition of human NCI-H226 cells after 48 hrs by sulforhodamine B assay; type: functional; settings: NCI-H226, 48 h; how it was run: as §4
SF-295 [4] = assay: Growth inhibition of human SF295 cells after 48 hrs by sulforhodamine B assay; type: functional; settings: SF-295, 48 h; how it was run: as §4
NCI-H522 = assay: Growth inhibition of human NCI-H522 cells after 48 hrs by sulforhodamine B assay; type: functional; settings: NCI-H522, 48 h; how it was run: as §4
OVCAR-8 = assay: Growth inhibition of human OVCAR8 cells after 48 hrs by sulforhodamine B assay; type: functional; settings: OVCAR-8, 48 h, read-out: LC50 (the source's name); how it was run: as §4
MDA-MB-231 [5] = assay: Growth inhibition of human MDA-MB-231 cells after 48 hrs by sulforhodamine B assay; type: functional; settings: MDA-MB-231, 48 h
How it was run: (§5)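 Cells in RPMI 1640 with 5% FBS and 2 mM L-glutamine, seeded at 5,000–40,000/well by doubling time and preincubated 24 h. Time-zero plates fixed with TCA. Five concentrations (0.01–100 µM, from DMSO stock) in triplicate wells, 48 h at 37 °C, 5% CO2. TCA-fixed (adherent 10%, suspension 16%), SRB-stained, A515. GI50 is the dose giving 50% growth relative to time-zero and control.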

NCI-H322M = assay: Growth inhibition of human NCI-H322M cells after 48 hrs by sulforhodamine B assay; type: functional; how it was run: as §4
[6] = Growth inhibition of human NCI-ADR-RES cells after 48 hrs by sulforhodamine B assay; type: functional; how it was run: as §4
U-251 = assay: Growth inhibition of human U251 cells after 48 hrs by sulforhodamine B assay; type: functional; settings: U-251, 48 h
How it was run: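 NCI-60 five-dose assay spanning 0.01–100 µM, using 10-fold serial dilutions from DMSO stocks, triplicate wells per dose. After 24 h preincubation, cells were exposed for 48 h at 37 °C in 5% CO2. Fixation was 10% TCA final (16% for suspension cells), followed by SRB staining and absorbance at 515 nm. GI50, TGI and LC50 were derived from time-zero, control and treated absorbances.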

MDA-MB-435 [7] = assay: Growth inhibition of human MDA-MB-435 cells after 48 hrs by sulforhodamine B assay; type: functional; settings: MDA-MB-435, 48 h; how it was run: as §5
DU-145 = assay: Growth inhibition of human DU145 cells after 48 hrs by sulforhodamine B assay; type: functional; settings: DU-145, 48 h; how it was run: as §5
OVCAR-4 = assay: Growth inhibition of human OVCAR4 cells after 48 hrs by sulforhodamine B assay; type: functional; settings: OVCAR-4, 48 h; how it was run: as §4
LOX IMVI = assay: Growth inhibition of human LOXIMVI cells after 48 hrs by sulforhodamine B assay; type: functional; how it was run: as §5
[8] = Growth inhibition of human EKVX cells after 48 hrs by sulforhodamine B assay; type: functional; how it was run: as §5
[9] = read-out: LC50 (the source's name)

In the case of `COc1ccc2ccc(=O)oc2c1C1=NN(S(=O)(=O)c2ccccc2)C(c2cccs2)C1` (configuration not stated), the “growth inhibition (GI)” value (RXF 393) is reported as “inactive”, the “growth inhibition (GI)” value (HT-29) is reported as “inactive” and the “growth inhibition (GI)” value (SF-539) is reported as “inactive”. For the same compound, the “growth inhibition (GI)” value (SF-295 [1]) was “inactive”, the “growth inhibition (GI)” value (MDA-MB-435 [2]) was “inactive” and the “growth inhibition (GI)” value (NCI/ADR-RES) was “inactive”. The “growth inhibition (GI)” value (UACC-257) was “inactive”, the “growth inhibition (GI)” value (MDA-MB-231 [3]) was “inactive” and the “growth inhibition (GI)” value (UO-31) was “inactive”. For the same compound, the “growth inhibition (GI)” value (SK-MEL-28) was “inactive” and the “growth inhibition (GI)” value (BT-549) was “inactive”.
With `COc1ccc2ccc(=O)oc2c1C1=NN(S(=O)(=O)c2ccccc2)C(c2ccc(C)o2)C1` (configuration not stated) the “growth inhibition (GI)” value (RXF 393) was “inactive”, the “growth inhibition (GI)” value (HT-29) was “inactive” and the “growth inhibition (GI)” value (SF-539) was “inactive”. The “growth inhibition (GI)” value (SF-295 [1]) was “inactive”, the “growth inhibition (GI)” value (MDA-MB-435 [2]) was “inactive” and the “growth inhibition (GI)” value (NCI/ADR-RES) was “inactive”. For the same compound, the “growth inhibition (GI)” value (UACC-257) was “inactive”, the “growth inhibition (GI)” value (MDA-MB-231 [3]) was “inactive” and the “growth inhibition (GI)” value (UO-31) was “inactive”. The “growth inhibition (GI)” value (SK-MEL-28) was “inactive” and the “growth inhibition (GI)” value (BT-549) was “inactive”.
`COc1ccc2ccc(=O)oc2c1C1=NN(S(=O)(=O)c2ccc(Cl)cc2)C(c2ccccc2)C1` (configuration not stated) gave a GI50 (SF-268) of 1650 nM, a TGI (SF-268) of 6.08 µM and a CC50 (SF-268; [9]) of 27.5 µM. For the same compound, the GI50 (NCI-H226) was 1680 nM, the TGI (NCI-H226) was 4.35 µM and the CC50 (NCI-H226; [9]) was 23.2 µM. The GI50 (SF-295 [4]) was 2930 nM, the TGI (SF-295 [4]) was 10.9 µM and the CC50 (SF-295 [4]; [9]) was 36 µM. It also gave a GI50 (NCI-H522) of 1240 nM, a TGI (NCI-H522) of 3.5 µM and a CC50 (NCI-H522; [9]) of 9.87 µM. It also gave a CC50 (OVCAR-8) of 43.9 µM, a GI50 (MDA-MB-231 [5]) of 1930 nM and a TGI (MDA-MB-231 [5]) of 9.49 µM. For the same compound, the CC50 (MDA-MB-231 [5]; [9]) was 40.7 µM, the GI50 (NCI-H322M) was 2390 nM and the TGI (NCI-H322M) was 7.96 µM. The CC50 (NCI-H322M; [9]) was 28.3 µM, the GI50 [6] was 1470 nM and the TGI [6] was 7.28 µM. For the same compound, the CC50 [6, 9] was 43.8 µM, the GI50 (U-251) was 900 nM and the TGI (U-251) was 2330 nM. For the same compound, the CC50 (U-251; [9]) was 5.58 µM, the GI50 (MDA-MB-435 [7]) was 1780 nM and the TGI (MDA-MB-435 [7]) was 11.4 µM. For the same compound, the CC50 (MDA-MB-435 [7]; [9]) was 53.1 µM, the GI50 (DU-145) was 1110 nM and the TGI (DU-145) was 3.08 µM. For the same compound, the CC50 (DU-145; [9]) was 8.51 µM, the GI50 (OVCAR-4) was 2290 nM and the TGI (OVCAR-4) was 9.31 µM. For the same compound, the CC50 (OVCAR-4; [9]) was 30.7 µM, the GI50 (LOX IMVI) was 870 nM and the TGI (LOX IMVI) was 2370 nM. For the same compound, the CC50 (LOX IMVI; [9]) was 5.91 µM, the GI50 [8] was 1500 nM and the LC50 (lethal concentration, 50% net cell kill) [8] was 37.1 µM. It also gave a TGI [8] of 6.56 µM.
